# An excerpt weighted towards active compounds, which were near 2.9% of everything screened.
# Cneo AK release – Cryptococcus neoformans cell lysis inducers, primary screen, AK release luminescence, single concentration; AID 651654, 2012; lysis activity, % at 15 µM; C. neoformans lysis, adenylate kinase release luminescence, 4 h; normalised: neutral wells 0, clomiphene wells 100; 360,000 tested, 0.2% active;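 active = mean lysis activity across replicates of at least 80%, whatever share of replicates individually reach that level; inactive = mean lysis activity below 80%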
#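 Assay system: Cryptococcus neoformans yeast cells / Dosing: single-point compound dose / Timing: 4 h at 37 °C static, read 1 h later / Measured by: luminescence of released adenylate kinase using an AK detection reagent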
# Ecoli rRNA inh – reduced GFP signal of wild-type E. coli, primary screen, bacterial rRNA inhibitor project, GFP/RFP fluorescence, OD600, single point; E. coli WT GFP vs humanized-ribosome RFP mutants, 24 h; active compounds read low; DMSO median 0, no signal -100; GFP signal change (wild-type ribosome), % (concentration not given with the values); 350,000 tested, 1.6% active;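 active = significant combined selectivity score with lowered wild-type GFP, culture density cut under 30%, mutant RFP and density less affected; inactive = any of these conditions unmet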
# PglD DTNB – C. jejuni PglD acetyltransferase inhibitors, primary screen, biochemical, DTNB colorimetric, single point. UDP-N-acetylbacillosamine N-acetyltransferase PglD (Campylobacter jejuni). inhibition, % at 12.5 µM. AID 602405, 2012. 360,000 tested, 0.098% active. purified PglD enzyme, DTNB colorimetric CoA detection; in the data active = inhibition above about 16%, passing the limit was not always enough; inconclusive = no clear call, values can overlap the other calls
# Vif imaging – HIV Vif self-association inhibitors, primary screen, imaging, HEK293T, single point; HEK293T cells, Vif self-association by quenched fluorescence, 24 h; inhibition, % at 7.49 µM; 340,000 tested, 0.35% active; AID 602346, 2012; in the data active = inhibition above about 50%, passing the limit was not always enough; inconclusive = no clear call, values can overlap the other calls; inactive = below about 31%
# FGF22 binding – binders of human FGF22 protein, primary screen, FGF22 synaptogenesis inhibitor project, biophysical, thermal shift, single point; Fibroblast growth factor 22 (Homo sapiens), Q9HCT0; recombinant FGF22 thermal shift, SYPRO orange fluorescence; percent of sucrose octasulfate shift, DMSO zero; activity (Tm shift, normalised), % at 9.99 µM; 340,000 tested, 1.5% active; AID 651658, 2012;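 active = mean Tm shift, scaled 0 neutral to 100 positive control, at about 1.3% or above, every replicate too, limit read from the data; inconclusive = no clear call, values can overlap the other calls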
# Target sequence (Q9HCT0 whole entry, looked up): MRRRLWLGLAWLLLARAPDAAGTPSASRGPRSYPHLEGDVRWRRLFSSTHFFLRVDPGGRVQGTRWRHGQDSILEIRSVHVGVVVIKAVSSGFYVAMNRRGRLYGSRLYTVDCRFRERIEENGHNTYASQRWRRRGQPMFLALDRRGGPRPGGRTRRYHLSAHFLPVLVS
# PGC1a acetyl inh – inhibitors of PGC1a acetylation signal, primary screen, cell-based, U2OS, AlphaScreen, inhibitor mode; AID 651687, 2012; 350,000 tested, 0.17% active; inhibition, % at 15.6 µM; AlphaScreen anti-acetyl-lysine; with virally co-expressed GCN5 acetyltransferase;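 active = every replicate shows inhibition of at least 40%; inconclusive = mean inhibition at least 40% but some replicate below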;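 note: 0% = neutral control wells and 100% = positive control wells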
# The depositor's hits bear a star; ? = inconclusive; / = not tested or not shown.
SMILES,Cneo AK release,Ecoli rRNA inh,PglD DTNB,Vif imaging,FGF22 binding,PGC1a acetyl inh
C[C@@H]1CN([C@@H](C)CO)S(=O)(=O)c2ccc(-c3ccccc3)cc2O[C@H]1CN(C)C,1,-4,2,/,0,-11
O=[N+]([O-])c1cccc(-c2ccc(CN3CCN(c4ccccc4)CC3)o2)c1,3,-4,7,3,0,15
CC(C)CCNC(=O)COc1cccc2c1OC(C)(C)C2,/,-13,/,-4,43*,-2
O=C(NCCN1CCNCC1)c1ccccc1O,0,/,-7,62*,0,-4
Cc1nc([N+](=O)[O-])c(Br)n1CC(=O)c1ccc(Br)cc1,-2,/,1,21,/,64*
CO[C@@H]1CN(C)C(=O)c2ccc(NC(=O)c3cnccn3)cc2OC[C@@H](C)N(CCc2ccccc2)C[C@H]1C,57,3,2,/,0,-22
CCOC(=O)C1CCN(C2=NC(=O)/C(=C/c3ccc(OC)c(OC)c3)S2)CC1,-1,-30*,-3,-7,0,11
O=C(Nc1ccc(F)cc1)N1C[C@H]2[C@@H](c3ccccc31)[C@H](CO)N2C(=O)c1ccccc1F,-1,1,0,/,0,-8
OCCN(Cc1ccccc1)Cc1ncccc1O,0,15,2,-7,43*,-13
COc1cc(C2C(C#N)=C(N)Oc3n[nH]c(-c4cccnc4)c32)ccc1OCC(N)=O (stereo not drawn),/,12,/,1,0,12
COc1ccc(CNC(=O)CN2CCN(S(=O)(=O)c3cccs3)CC2)cc1OC,/,6,/,1,43*,-14
O=C1Nc2ccc(Br)cc2C1Cc1ccccc1F (stereo not drawn),-1,-4,-5,3,0,9
Cn1ccc2c(-c3ccc(CO)cc3)cc3c(c21)C1CCC3C1 (stereo not drawn),0,-30*,4,/,0,-11
CC(C)NC(=O)Nc1ccc2c(c1)C(=O)N([C@@H](C)CO)C[C@@H](C)[C@@H](CN(C)Cc1ccc3c(c1)OCO3)OCCCC[C@@H](C)O2,1,-2,-1,/,0,5
Cc1oc(-c2cc(F)ccc2F)nc1CN1CCN(c2ncnc3ccccc23)CC1,-1,-19,3,-19,0,/
O=C(C[C@@H]1CC[C@H](NC(=O)Cc2ccccn2)[C@@H](CO)O1)NCCc1ccccc1,95*,1,-1,/,0,7
O=C(Nc1ccccc1)Nc1ccc2snnc2c1,-2,/,1,-4,/,-5
Cc1ccc(C(=O)NC(CCc2ccccc2)C(=O)O)cc1 (stereo not drawn),2,4,-3,118*,0,7
N#CC(CCc1ccc([N+](=O)[O-])cc1)(CCc1ccc([N+](=O)[O-])cc1)C(N)=O,3,-19*,-2,12,0,-7
CCN(c1ccccc1)S(=O)(=O)c1ccc(Cl)c(C(=O)OCC(=O)NC(=O)C(C)C)c1,/,-7,/,-6,43*,/
CCOC(=O)c1nc(NCc2ccccc2)c2ccccc2n1,/,-35,/,-3,44*,/
CC1CCCN(C(=O)COc2ccc(NC(=O)c3cccs3)cc2)C1 (stereo not drawn),/,-11,/,-1,44*,-3
CN(C)CC/C=C1/c2cc(F)ccc2Sc2ccc(Cl)cc21,-4,-50*,-6,-2,0,-11
C[C@H]1CCCCO[C@H](CN(C)Cc2ccncc2)[C@@H](C)CN([C@@H](C)CO)C(=O)c2cc(NC(=O)Nc3ccccc3)ccc2O1,-1,-3,-2,/,/,-5
COc1ccc(OC)c(NC(=O)CSc2ncccc2C(=O)O)c1,-2,/,1,-5,/,11
SMILES,Cneo AK release,Ecoli rRNA inh,PglD DTNB,Vif imaging,FGF22 binding,PGC1a acetyl inh
Cc1cc(C)c2cccc(N)c2n1,0,-23*,3,-2,0,/
Cc1nn(-c2ccc(F)cc2)c2nc(N)c(C#N)c(-c3ccc(O)c(O)c3)c12,3,-18*,-6,2,0,-9
CC1=CCC(C(=O)O)C(C(=O)Nc2cccnc2)C1 (stereo not drawn),/,13,/,51*,0,/
N=C1/C(=C\c2ccc(OC(=O)c3ccco3)cc2)C(=O)N=C2SC=NN12,/,/,/,-5,44*,/
CCOC(=O)CCS(=O)(=O)c1nc(-c2ccccc2)cc(C(F)(F)F)n1,4,/,0,-10,/,68*
CCN1/C(=C2\C(=O)N(c3ccccc3)N=C2C)C=Cc2cc(C)ccc21,/,-1,/,0,43*,/
Cc1scc(C(=O)NNC(=S)NC(C)c2ccccc2)c1C (stereo not drawn),/,-20*,/,-8,0,/
COc1ccc(S(=O)(=O)Nc2ccc3c(c2)C(=O)N([C@@H](C)CO)C[C@H](C)[C@@H](CN(C)C)OCCCC[C@H](C)O3)cc1,91*,4,1,/,-2,7
CCOC(=O)c1[nH]c(C)c(/C=N/O)c1C,-2,/,-5,0,/,18
CC(C)C[C@H]1CNC(=S)N1CC1CCCN1C[C@H](Cc1ccccc1)N1C[C@H](Cc2ccc(O)cc2)N(CC2CCCCCC2)C1=S (stereo partly drawn),1,10,6,/,1,51*
COC(=O)c1c(NC(=O)COC(=O)c2ccccn2)sc(C)c1C,-1,1,-1,-11,0,-17
O=C(CNC(=O)c1ccco1)OCc1ccc(C(=O)c2ccccc2)cc1,/,-33*,/,2,1,-2
CC(C)c1ccc(Nc2nc(N3CCOCC3)nc(N3CCOCC3)n2)cc1,-1,7,-1,0,1.6*,6
O=C(Nc1ccccc1)N[C@H]1CC[C@@H](CCNS(=O)(=O)c2cccc(F)c2)O[C@@H]1CO,-1,-3,1,/,0,-14
CCCn1nnnc1SCC(=O)N1CCCC1,0,/,6,4,/,10
COc1cccc(C(=O)NCCN2C(=O)S/C(=C/c3cccs3)C2=O)c1OC,/,-39*,/,2,0,-4
COCC(=O)Nc1ccc2c(c1)[C@H]1C[C@@H](CC(=O)N3CCc4ccccc4C3)O[C@H](CO)[C@H]1O2,-5,-1,0,/,0,-2
